The values below come from ChEMBL document CHEMBL4049456, “Identification of 4-(Aminomethyl)-6-(trifluoromethyl)-2-(phenoxy)pyridine Derivatives as Potent, Selective, and Orally Efficacious Inhibitors of the Copper-Dependent Amine Oxidase, Lysyl Oxidase-Like 2 (LOXL2)” (J Med Chem, 2017).

In data set [1] the target is T1, Lysyl oxidase homolog 2 (Homo sapiens, UniProt Q9Y4K0).
T1 sequence (Q9Y4K0 whole entry): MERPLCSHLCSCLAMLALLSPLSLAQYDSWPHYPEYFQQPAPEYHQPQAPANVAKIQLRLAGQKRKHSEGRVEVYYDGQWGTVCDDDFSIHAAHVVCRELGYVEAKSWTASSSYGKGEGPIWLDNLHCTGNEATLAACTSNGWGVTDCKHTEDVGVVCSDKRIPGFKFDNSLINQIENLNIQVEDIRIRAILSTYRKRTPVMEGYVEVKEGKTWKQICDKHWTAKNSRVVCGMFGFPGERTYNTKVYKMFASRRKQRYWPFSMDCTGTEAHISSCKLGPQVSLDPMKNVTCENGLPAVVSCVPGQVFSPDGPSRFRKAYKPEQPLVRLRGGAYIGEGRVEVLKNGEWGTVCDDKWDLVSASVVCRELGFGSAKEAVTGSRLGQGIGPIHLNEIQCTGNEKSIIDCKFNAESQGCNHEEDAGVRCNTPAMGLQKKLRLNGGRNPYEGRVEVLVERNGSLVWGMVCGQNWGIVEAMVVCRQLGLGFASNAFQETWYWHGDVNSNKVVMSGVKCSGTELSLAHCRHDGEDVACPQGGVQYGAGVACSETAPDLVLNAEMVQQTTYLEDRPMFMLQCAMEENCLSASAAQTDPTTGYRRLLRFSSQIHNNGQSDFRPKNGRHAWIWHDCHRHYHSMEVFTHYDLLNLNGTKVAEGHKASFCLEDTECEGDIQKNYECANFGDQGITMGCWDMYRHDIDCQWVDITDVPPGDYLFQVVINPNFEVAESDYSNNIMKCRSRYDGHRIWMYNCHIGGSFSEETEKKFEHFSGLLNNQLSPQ
In words: Inhibition of human LOXL2 expressed in CHO cells assessed as reduction of H2O2 production from oxidative deamination of DAP preincubated for 2 hrs followed by substrate addition measured every 2 mins for 1 hr by amplex red reagent-based fluorescence assay. The class given is cell-based.

Data set [2] concerns the target T1, Lysyl oxidase homolog 2. In words: Inhibition of human LOXL2 expressed in CHO cells assessed as reduction of H2O2 production from oxidative deamination of DAP preincubated for 2 hrs followed by substrate addition in presence of 0.1% BSA measured every 2 mins for 1 hr by amplex red reagent-based fluorescence assay. It is filed as cell-based.
The target in data set [3] is T1, Lysyl oxidase homolog 2. In words: Inhibition of recombinant human LOXL2 expressed in human whole blood assessed as reduction of H2O2 production from oxidative deamination of DAP preincubated for 2 hrs followed by substrate addition measured every 2 mins for 1 hr by amplex red reagent-based fluorescence assay.
Data set [4] can be described thus: Cmax in C57BL/6 mouse lung at 30 mg/kg, po by LC-MS/MS analysis. It is filed as ADME, organism-based. Details: dose 30 mg/kg, route oral. The procedure, abridged: (§1)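 Normal C57BL/6 mice, n = 3 per time point, received a single oral 30 mg/kg dose formulated in 0.5% methylcellulose.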
The nature of data set [5]: Cmax in C57BL/6 mouse plasma at 30 mg/kg, po by LC-MS/MS analysis. It is filed as ADME, organism-based. Further details: dose 30 mg/kg, route oral. The procedure, abridged:
as §1

In data set [6] the target is T2, Lysyl oxidase homolog 2 (Homo sapiens) (UniProt Q9Y4K0).
T2 sequence (whole entry): T1 sequence (Q9Y4K0 whole entry)
In words: Irreversible inhibition of human LOXL2 assessed as reduction of H2O2 production from oxidative deamination of DAP at 1000 times IC50 preincubated for 2 hrs followed by compound washout and subsequent incubation for 2 hrs prior to substrate addition measured every 2 mins for 40 mins by amplex red reagent-based fluorescence assay relative to control. The procedure, abridged: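 Wells were washed repeatedly with PBS and equilibrated for 2 h. Recovered activity was then compared with nonwashed controls.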

For data set [7], the target named is T2, Lysyl oxidase homolog 2 (Homo sapiens). Briefly: Irreversible inhibition of human LOXL2 assessed as catalytic activity preincubated for 2 hrs followed by substrate addition measured every 2 mins for 1 hr by amplex red reagent-based fluorescence assay relative to control. Further details: concentration or dose not given beside the values.
The nature of data set [8]: Protein binding in human plasma. It is filed as ADME, cell-free. The note with it: read-out: PPB (converted).

The term IC50 denotes the concentration needed to halve the response being measured. Turning to `NCc1ccnc(Oc2cccc(C(=O)Nc3ccc(C(=O)O)cc3)c2)c1`, the IC50 was 81 nM in data set [1], 300 nM in data set [2] and 1400 nM in data set [3].

As a reminder, the Cmax is the maximum level reached in the sampled fluid or tissue. What is called inhibition is the change of the read-out against control, counted positive when it falls. Take `Cl.NCc1cc(Oc2cccc(C(=O)Nc3ccccc3)c2)nc(C(F)(F)F)c1`: the concentration for half-maximal inhibition (IC50) in data set [1] was 42 nM; in data set [2] it was 62 nM; in data set [3] it was 2900 nM. In addition, the figures for the Cmax in data set [4] and in data set [5] were 10300 nM and 860 nM, respectively. The inhibition in data set [6] turned out to be 88%; in data set [7] it was 98%. Besides, the fraction unbound in data set [8] is 0.04.

Regarding `CONC(=O)c1cccc(Oc2cc(CN)cc(C(F)(F)F)n2)c1.Cl`, the IC50 in data set [1] amounted to 96 nM; in data set [2], 140 nM; in data set [3] it was 840 nM. Further, the results for the highest concentration (Cmax) in data set [4] and in data set [5] were 8780 nM and 630 nM, respectively.

For `NCc1cc(Oc2cccc(Oc3ccccc3)c2)nc(C(F)(F)F)c1`, the half-inhibitory concentration (IC50) in data set [1] came to 67 nM; in data set [2] it was 270 nM; in data set [3] it was 23000 nM.

Turning to `COCCNC(=O)c1cccc(Oc2cc(CN)ccn2)c1`, the figures for the IC50 in data set [1], in data set [2] and in data set [3] were 160 nM, 290 nM and 2900 nM, respectively.

For the compound `NCc1ccnc(Oc2cccc(C(=O)NCc3ccccc3)c2)c1`, the half-maximal inhibitory concentration (IC50) in data set [1] was 62 nM; in data set [2], 110 nM; in data set [3], 1400 nM.

Consider `Cl.Cl.NCc1cc(Oc2cccc(C(=O)N3CC[C@@H](N)C3)c2)nc(C(F)(F)F)c1`, for which the half-inhibitory concentration (IC50) came to 58 nM in data set [1], 100 nM in data set [2] and 690 nM in data set [3]. Moreover, the Cmax in data set [4] is 1230 nM; in data set [5], 670 nM.

In the case of `NCc1ccnc(Oc2cccc(C(=O)Nc3ccc(F)cc3)c2)c1`, the IC50 is 50 nM in data set [1], 130 nM in data set [2] and 1600 nM in data set [3].

In the case of `NCc1ccnc(Oc2cccc(C(=O)Nc3ccccc3)c2)c1`, the IC50 in data set [1] is 56 nM; in data set [2], 130 nM; in data set [3], 1300 nM.

Take `Cl.NCc1cc(Oc2cccc(C(=O)NC[C@@H](O)CO)c2)nc(C(F)(F)F)c1`: the half-inhibitory concentration (IC50) in data set [1] worked out at 77 nM; in data set [2], 88 nM; in data set [3], 550 nM. For the same compound, the Cmax in data set [4] turned out to be 1920 nM; in data set [5], 2770 nM. Also, the inhibition in data set [6] worked out at 77%; in data set [7], 96%.

On to `NCc1cc(Oc2cccc(C(=O)NCc3cc4ccccc4s3)c2)nc(C(F)(F)F)c1`, for which the half-inhibitory concentration (IC50) was 34 nM in data set [1], 100 nM in data set [2] and 9900 nM in data set [3].

For the compound `N=C(N)c1cccc(CNC(=O)c2cccc(Oc3cc(CN)ccn3)c2)c1`, the 50% inhibitory concentration (IC50) was found to be 180 nM in data set [1], 650 nM in data set [2] and 5200 nM in data set [3].

In the case of `NCc1cc(O[C@@H]2CCCN(C(=O)Nc3ccccc3)C2)nc(C(F)(F)F)c1`, the half-inhibitory concentration (IC50) in data set [1] came out at 570 nM; in data set [2], 620 nM; in data set [3], 40000 nM.

`COCCNC(=O)c1ccc(Oc2cc(CN)ccn2)cc1`: the 50% inhibitory concentration (IC50) in data set [1] was 500 nM; in data set [2], 1500 nM; in data set [3], 30000 nM.

`NCc1cc(O[C@H]2CCCN(C(=O)Nc3ccccc3)C2)nc(C(F)(F)F)c1`: the IC50 in data set [1] stood at 130 nM; in data set [2] it was 160 nM; in data set [3], 2000 nM. The Cmax in data set [4] was determined as 30000 nM; in data set [5], 1900 nM.

For `NCc1ccnc(Oc2cccc(C(=O)N3CCc4ccccc4C3)c2)c1`, the IC50 in data set [1] came to 120 nM; in data set [2], 370 nM; in data set [3], 7900 nM.

Consider `NCc1ccnc(Oc2cccc(C(=O)NCc3cc4ccccc4s3)c2)c1`, for which the results for the IC50 in data set [1], in data set [2] and in data set [3] were 79 nM, 110 nM and 1700 nM, respectively.

Turning to `Cl.NCc1cc(Oc2cccc(C(=O)NCCn3cnnn3)c2)nc(C(F)(F)F)c1`, the values for the concentration for half-maximal inhibition (IC50) in data set [1], in data set [2] and in data set [3] were 43 nM, 80 nM and 280 nM, respectively. Moreover, the figures for the highest concentration (Cmax) in data set [4] and in data set [5] were 3460 nM and 1990 nM, respectively. The inhibition in data set [6] is 77%; in data set [7] it was 97%.

Turning to `NCc1ccnc(Cl)c1`, the values for the inhibition in data set [6] and in data set [7] were 32% and 93%, respectively.

Turning to `COc1ccc(NC(=O)c2cccc(Oc3cc(CN)ccn3)c2)cc1`, the IC50 in data set [1] turned out to be 53 nM; in data set [2] it was 160 nM; in data set [3] it was 1800 nM.

In the case of `NCc1ccnc(Oc2ccc(C(=O)Nc3ccccc3)cc2)c1`, the IC50 in data set [1] was 270 nM; in data set [2], 750 nM; in data set [3] it was 39000 nM.

On to `NCc1ccnc(OC2CCCCC2)c1`, for which the IC50 worked out at 850 nM in data set [1], 1800 nM in data set [2] and 29000 nM in data set [3].

As for `Cl.NCc1cc(Oc2cccc(C(=O)NCCS(N)(=O)=O)c2)nc(C(F)(F)F)c1`, the figures for the IC50 in data set [1], in data set [2] and in data set [3] were 35 nM, 62 nM and 310 nM, respectively. Also, the values for the maximum concentration (Cmax) in data set [4] and in data set [5] were 540 nM and 1040 nM, respectively. The inhibition in data set [6] worked out at 75%; in data set [7] it was 97%.

Turning to `Cl.NCc1cc(Oc2cccc(C(=O)N3CC[C@@H](O)C3)c2)nc(C(F)(F)F)c1`, the values for the IC50 in data set [1], in data set [2] and in data set [3] were 110 nM, 150 nM and 910 nM, respectively. In addition, the peak concentration (Cmax) is 9130 nM in data set [4] and 5130 nM in data set [5]. The inhibition in data set [6] was determined as 75%; in data set [7], 95%.
